STEP inh – STEP (human) phosphatase inhibition | recombinant STEP, OMFP fluorogenic substrate, fluorescence | P54829 | AID 588621 | inhibition, % at 20 µM | 360,000 compounds, 0.25% hits;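 active means inhibition at 20 µM, scaled per plate between control wells, above about 37%, limit read from the data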;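 further: 0% = DMSO with enzyme and substrate and 100% = substrate only without enzyme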
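System: isolated STEP enzyme; schedule: 20 min enzyme reaction at room temperature, protected from light; medium: Bis-Tris buffer pH 6.0, 2.5 mM DTT, 0.005% Tween 20; signal: fluorescence, 480/540 nm; dosing: single compound dose of 20 µM, 1% DMSO final; also added: OMFP substrate, 25 µM final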
Scp1 inh – blocks human Scp-1 phosphatase activity; Q9GZU7; inhibition, % at 20 µM; Recombinant Scp1, phosphopeptide, malachite green phosphate absorbance; 340,000 compounds, 0.88% hits;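 active means inhibition above about 50% at 20 µM, limit read from the data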;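 further: plate controls were DMSO wells with enzyme for no effect and wells lacking enzyme for full effect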
Target sequence (Q9GZU7 76-261 limits assumed): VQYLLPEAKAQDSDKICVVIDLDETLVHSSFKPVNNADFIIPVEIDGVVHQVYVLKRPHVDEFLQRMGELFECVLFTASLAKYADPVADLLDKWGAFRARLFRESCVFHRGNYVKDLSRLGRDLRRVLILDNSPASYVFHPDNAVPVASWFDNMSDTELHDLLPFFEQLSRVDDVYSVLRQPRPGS
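System: truncated SCP-1 phosphatase (76-261aa); medium: Tris acetate buffer pH 5.5 with MgCl2 and Tween-20; incubation: 45 min room-temperature reaction, 5 min colour, 30 min stabiliser; compound: single 20 µM dose, 1% DMSO; reagent: Phosphorylated 17-residue peptide substrate; read-out: % inhibition at 20 µM; technique: colorimetric free-phosphate detection, absorbance 630 nm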
LMPTP inh – blocks human LMPTP phosphatase; P24666; recombinant LMPTP-A, OMFP fluorogenic substrate, fluorescence intensity; inhibition, % at 20 µM; 360,000 compounds, 0.22% hits; AID 651560;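 active means compounds that cut the enzyme signal by at least half of the control window in the single-dose screen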;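 further: plate controls were DMSO wells with enzyme plus substrate for no effect and substrate without enzyme for full effect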
Target sequence (P24666 whole entry, looked up): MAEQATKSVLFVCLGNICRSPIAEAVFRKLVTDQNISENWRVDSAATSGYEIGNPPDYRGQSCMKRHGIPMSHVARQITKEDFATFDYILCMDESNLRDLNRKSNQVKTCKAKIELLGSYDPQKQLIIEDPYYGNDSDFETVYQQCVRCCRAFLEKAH
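Assay system: LMPTP-A enzyme. Input: 0.625 nM LMPTP-A final. Probe or stimulus: 400 µM OMFP. Compound dosing: single 20 µM dose. Schedule: 50 min dark incubation at room temperature. Detection: fluorescence intensity of OMFP turnover product. Read-out: percent inhibition versus substrate-only and uninhibited controls. Benchmarks: no-enzyme low control, uninhibited high control.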
SUMO1-SIM PPI – modulators of human SUMO1-mediated protein-protein interactions; 360,000 compounds, 0.33% hits; P63165; SUMO1 binding to a labelled peptide, TR-FRET, 1 h; AID 602429; inhibition, % at 20 µM; in the data active means inhibition above about 37%
Target sequence (P63165 whole entry, looked up): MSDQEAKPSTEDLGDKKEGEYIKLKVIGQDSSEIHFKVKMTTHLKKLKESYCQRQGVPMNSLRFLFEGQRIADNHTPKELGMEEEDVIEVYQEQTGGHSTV
DNMT1 inh – DNMT1 (human) enzyme inhibition. P26358. DNMT1 molecular beacon, Hinp1I cleavage, fluorescence. 360,000 compounds, 0.83% hits. AID 588458. inhibition (reported as % activation of signal), % at 10 µM; in the data active means inhibition above about 50%
UBC9 SUMO inh – SUMOylation inhibition; HTRF SUMOylation assay, SAE1/SAE2 + UBC9, in vitro; P63279; inhibition, % at 35 µM; 290,000 compounds, 0.36% hits; AID 2006; in the data active means inhibition above about 50%, passing the limit was not always enough
Target sequence (P63279 whole entry, looked up): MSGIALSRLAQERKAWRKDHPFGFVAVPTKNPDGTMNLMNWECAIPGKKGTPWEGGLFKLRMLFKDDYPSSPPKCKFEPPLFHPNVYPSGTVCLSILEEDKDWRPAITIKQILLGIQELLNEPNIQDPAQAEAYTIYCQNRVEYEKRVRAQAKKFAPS
DNMT1 confirm – confirmation of human DNMT1 inhibitors; shares compounds with DNMT1 inh; DNMT1 molecular beacon HinP1I cleavage, fluorescence; inhibition, % at 10 µM; 2,300 compounds, 8% hits; AID 602385;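 active means average inhibition of at least 30% in the single-concentration confirmation test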
Beacon interf – shows spectral interference in the DNMT1 beacon assay | DNMT1 molecular beacon spectral interference counterscreen, fluorescence 485/520 | AID 602387 | activation (fluorescence interference), % at 10 µM | shares compounds with DNMT1 inh | 2,300 compounds, 1% hits;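 active means activation of at least 30% at 10 µM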;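 further: DNMT1 catalytic domain with a HinP1I cleavage step and a FAM/dabcyl DNA beacon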
Active calls of the source: *; nt = no result given. Hits are enriched below; roughly 1.9% of the tested compounds scored in any of these assays.

SMILES	STEP inh	Scp1 inh	LMPTP inh	SUMO1-SIM PPI	DNMT1 inh	UBC9 SUMO inh	DNMT1 confirm	Beacon interf
Cc1ccc(-c2nc3ccccc3s2)cc1NC(=S)NC(=O)/C=C/c1ccco1	6	-8	0	13	54*	23	-2	-5
CCOC(=O)c1ccc2c(c1)n(CCO)c(C)[n+]2CC	-4	45	-1	-4	1	16	nt	nt
Cc1ccccc1-c1cnc(C(O)c2ccc(Cl)c(F)c2)[nH]1 (stereo not drawn)	-3	nt	-1	0	0	nt	nt	nt
CN(CC(=O)Nc1ccccc1Br)C(=O)Cn1[nH]c(=O)c2ccccc2c1=O	-3	4	-1	0	-1	nt	nt	nt
Cc1nn(-c2ccccc2)c2nc(-c3ccco3)cc(C(=O)O)c12	-3	13	0	29	61*	28	2	-1
Cc1ccsc1CNC(=O)C1(C)CCN1C(=O)C(C)C (stereo not drawn)	-1	nt	-1	-1	5	nt	nt	nt
COc1ccc(NC(=O)CSc2nc3c(cc2C#N)CN(C)CC3)cc1	3	6	21	-8	71*	2	3	5
CCOC(=O)CNC(=S)N(Cc1ccc(C)cc1)Cc1ccc(C)o1	2	-4	0	-2	-2	6	nt	nt
C[C@H](CO)N1C[C@H](C)[C@@H](CN(C)Cc2ccc(C(=O)O)cc2)Oc2ccc(NS(C)(=O)=O)cc2C1=O	-3	9	0	3	4	nt	nt	nt
NS(=O)(=O)c1ccc(N/N=C/c2cn(-c3ccccc3)nc2-c2cccs2)c([N+](=O)[O-])c1	5	9	7	-13	45	42	0	-3
CC(=O)OCCc1c2ccccc2c(CCCN(C)C)c2ccccc12	0	-10	3	-46	51*	nt	3	2
CCCN(CCC)C(=O)CSc1nc2n[nH]c(C)c2c(=N)n1-c1ccc(OCC)cc1	0	-4	-12	4	-4	2	nt	nt
COc1cc(OC)c2ccc(=O)oc2c1C(CC(=O)N1CCCC1)c1ccc2c(c1)OCO2 (stereo not drawn)	8	48	2	-2	72*	14	0	-4
CS(=O)(=O)Nc1ccc(C(=O)NC2CCCC2)cc1	0	-21	-1	-1	80*	-1	1	3
Cc1nn(Cc2c(Cl)cccc2Cl)c(C)c1NC(=O)c1cn(-c2ccccc2)nc1-c1ccccc1	5	1	2	-2	68*	47	-2	-6
CCOc1ccc(C(=O)c2cc3ccc(O)cc3oc2=O)cc1	0	-3	0	-23	-4	7	nt	nt
O=C(Nc1ccc2oc(-c3ccccc3)nc2c1)c1cccnc1	-1	-7	0	13	-1	20	nt	nt
COc1cccc(N2CC34C=CC(O3)C(C(=O)O)C4C2=O)c1 (stereo not drawn)	-4	32	-1	5	53*	10	6	6
Cc1sc2ncn(CC(=O)N3CCCCC3)c(=O)c2c1S(=O)(=O)N1CCC(C)CC1	-3	-10	0	-5	-1	2	nt	nt
O=[N+]([O-])c1ccc(/C=N/Nc2nc(N3CCCCCC3)nc(N3CCCCCC3)n2)o1	2	12	4	-6	66*	-50	0	1
Cc1nc(Cc2nnc(SCC(=O)N3CC(=O)Nc4ccccc43)o2)cs1	1	22	0	3	6	nt	nt	nt
Cc1ccccc1-c1cc2nc(C)c(C)c(=O)n2[nH]1	-1	-8	1	0	84*	5	7	4
COc1cc(/C=C(\C#N)C(=O)NCC2CCCO2)cc(OC)c1OC (stereo not drawn)	2	-3	3	-7	57*	29	3	4
Cc1ccc(OCC(=O)Nc2ccc(-c3nc4ncccc4o3)cc2)c(C)c1	-2	5	12	4	55*	36	4	4
Clc1ccccc1-c1ccc(/C=N/Nc2nncc(-c3ccccc3)n2)o1	8	-2	4	0	69*	5	-1	-5
SMILES	STEP inh	Scp1 inh	LMPTP inh	SUMO1-SIM PPI	DNMT1 inh	UBC9 SUMO inh	DNMT1 confirm	Beacon interf
COc1ccc(C2=CSC3=C(C(=O)c4cccc(S(=O)(=O)N(C)C)c4)CCN23)cc1	0	-4	4	-1	22	12	nt	nt
Cc1cc(NC(=O)CSc2cn(CCNC(=O)c3ccccc3)c3ccccc23)no1	6	39	4	7	72*	-4	7	0
COc1ccc(S(=O)(=O)Nc2ccc3c(c2)C(=O)N([C@@H](C)CO)C[C@H](C)[C@H](CN(C)S(=O)(=O)c2ccc(F)cc2)O3)cc1	2	45	-1	3	-3	nt	nt	nt
CC(C)NC(=O)C1(C)CSCC(=O)N1Cc1ccco1 (stereo not drawn)	nt	nt	0	-1	nt	nt	nt	nt
COc1ccc(C2CC(c3ccccc3C(F)(F)F)=NN2c2ccc(S(N)(=O)=O)cc2)cc1 (stereo not drawn)	-4	4	2	7	65*	nt	15	12
O=C(c1cccc(C(=O)N2CCN(c3ncccn3)CC2)c1)N1CCN(c2ncccn2)CC1	-1	0	-2	0	0	-7	nt	nt
Cc1nn(CCCC(=O)NCc2ccc(Cl)cc2)c(C)c1[N+](=O)[O-]	1	-11	-1	-2	69*	6	2	1
CCCCCCn1c(=O)[nH]c2nc3cc(N)c(C)cc3nc2c1=O	-199	-3	-11	-24	63*	24	74*	118*
CCOC(=O)C1=C(C)N=c2s/c(=C\c3ccc(OCC(=O)O)cc3)c(=O)n2C1c1ccc(Cl)cc1 (stereo not drawn)	34	31	17	1	8	33	nt	nt
CC(=O)N1CCN=C1SCc1cccc(C)c1	1	23	0	-5	3	3	nt	nt
CCOc1ccc(C(=O)Nc2ccc(N3CCCC3)cc2)cc1	0	-3	5	-9	80*	-9	7	0
O=C(O)Cn1nc2c3c(cccc3c1=O)-c1ccccc1-2	1	0	-2	-14	2	14	nt	nt
CC1(C)C(=O)Nc2ccccc2N1C(=O)COc1ccc(C#N)cc1	-3	22	5	1	14	nt	nt	nt
CC1(C)CC(=O)C(C(O)c2ccccc2)C(C)(C)N1 (stereo not drawn)	0	0	0	-3	-3	2	nt	nt
C[C@@H](C(=O)Nc1nccs1)N1C(=O)C2CC=CCC2C1=O (stereo partly drawn)	-3	-1	3	3	60*	nt	-1	4
CC[C@H](C)[C@H](NC(=O)c1ccccc1)C(=O)NC(CC(=O)O)c1ccc(F)cc1 (stereo partly drawn)	-2	-8	-4	5	5	-3	nt	nt
